According to publication PMC8248128 (International Journal of Cancer, 2021):
Values joined by “and” are separate entries in the source; they are usually repeats but may differ in a detail not shown here. Identical values can stand only once.

Legend:
[1] = tested on: PAR levels (balance of PARP and PARG activity) in peripheral blood mononuclear cells; test: Radiation‐enhanced‐PAR pharmacodynamic assay; format: in vivo, human; conditions: Day 8 vs before treatment, lowest dose‐level (25 mg olaparib BID), ex vivo 8 Gy
How it was run: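 Venous blood (16 mL, mononuclear cell preparation citrate tubes) was drawn pre-dose Day 0 and Day 8 of cycle 1; olaparib BID from Day 0, carboplatin AUC 3 mg*min/mL IV Day 1 at this level. Three independent samples of 2 × 10⁶ PBMCs were irradiated ex vivo with 8 Gy on ice, then held 1 h on ice. PAR was quantified by HT-PARP in vivo pharmacodynamics Assay II (NCI protocol). Reduction = ([Day 0 − Day 8]/Day 0) × 100%.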

[2] = tablet 300 mg vs capsule 400 mg; cited from earlier work
[3] = Olaparib pharmacokinetics in human plasma; format: in vivo; conditions: Cycle 1 day 0, dose‐level 3 (MTD), olaparib 75 mg tablets, N=6, plasma
[4] = 3 + 3 dose‐escalation: dose‐limiting toxicity; format: in vivo, human; conditions: patients with advanced cancer
[5] = once per 21‐day cycle with olaparib capsules 400 mg BID Day 1 to 7; cited from earlier work
Carboplatin = format: in vivo, human; conditions: Cycle 1 day 1, plasma ultrafiltrate, target AUC 4, N=21 (dose‐level 1‐4)
How it was run: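 Platinum from carboplatin measured in plasma and plasma ultrafiltrate by ICPMS with iridium internal standard. Carboplatin was given as a 30-min IV infusion on Day 1, dosed by Calvert formula (Cockcroft-Gault GFR), alongside oral olaparib BID from Day 0. Blood (4 mL) was sampled 0.25, 0.5, 1, 2, 4, 6, 8, 10, 24 and 48 h post-infusion. AUC0-48 calculated.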

SMILES | Relative reduction in PAR levels in PBMCs [1] | AUC of the tablet formulation (300 mg) higher than the capsule formulation (400 mg) [2] | Olaparib AUC0-12 (mean) [3] | Maximum tolerable dose (MTD), olaparib part ([4]; olaparib tablets continuously with carboplatin AUC 4 mg*min/mL d1/d22, two cycles) | MTD, carboplatin part (target AUC) [5] | Carboplatin AUC0-48 (mean) (Carboplatin) | Maximum tolerable dose (MTD), carboplatin part (target AUC) ([4]; carboplatin d1/d22 with olaparib tablets 75 mg BID, two cycles)
O=C(c1cc(Cc2n[nH]c(=O)c3ccccc23)ccc1F)N1CCN(C(=O)C2CC2)CC1 [olaparib] | 97.5% ± 0.1% | 13% | 15500 ng·h/mL | 75 mg BID |  |  | 
N.N.O=C([O-])C1(C(=O)[O-])CCC1.[Pt+2] [carboplatin] |  |  |  |  | 5 mg·min/mL | 5.10 mg·min/mL and 5.1 mg·min/mL and 5 mg·min/mL | 4 mg·min/mL
